{"source": "ChEMBL document CHEMBL4825662", "about": "(J Med Chem, 2021)", "key": {"Human orthopneumovirus [1]": {"test_system": "Human orthopneumovirus", "assay": "Antiviral activity against Respiratory syncytial virus A2 infected in African green monkey Vero cells by Plaque reduction assay", "type": "functional, organism-based"}, "[2]": {"assay": "Cytotoxicity against African green monkey Vero cells by MTT assay", "type": "cell-based", "details": "chlorocebus sabaeus", "summary_of_the_method": "(§1)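 Viability was assessed by MTT after culture with compound at 0.01 nM to 100 μM, run in parallel with plaque reduction assays. Values are the average of at least two testing occasions.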"}, "[3]": {"assay": "Cytotoxicity against human HepG2 cells by MTT assay", "type": "cell-based", "summary_of_the_method": "as §1"}, "[4]": {"assay": "Intrinsic clearance in Sprague-Dawley rat liver microsomes preincubated followed by NADPH addition and measured up to 45 mins by LC-MS/MS analysis", "type": "ADME, Microsome"}, "[5]": {"assay": "Intrinsic clearance in Beagle dog liver microsomes preincubated followed by NADPH addition and measured up to 45 mins by LC-MS/MS analysis", "type": "ADME, Canis lupus familiaris, Microsome"}, "[6]": {"assay": "Intrinsic clearance in human liver microsomes preincubated followed by NADPH addition and measured up to 45 mins by LC-MS/MS analysis", "type": "ADME, Microsome"}, "[7]": {"assay": "Thermodynamic solubility in PBS at 1 to 100 uM at pH 7.4 by HPLC-UV method", "type": "physicochemical", "details": "dose 1-100 µM, read-out: Therm_solubility"}, "[8]": {"assay": "Apparent permeability across apical to basolateral side in MDCK-MDR1 cells at 10 uM measured at 60 mins by LC-MS/MS analysis", "type": "ADME, cell-based, Canis lupus familiaris", "details": "dog, MDCK-MDR1"}, "[9]": {"assay": "Apparent permeability across basolateral side to apical side in MDCK-MDR1 cells at 10 uM measured at 60 mins by LC-MS/MS analysis", "type": "ADME, cell-based, Canis lupus familiaris", "details": "dog"}, "[10]": {"assay": "Efflux ratio of apparent permeability in MDCK-MDR1 cells at 10 uM measured at 60 mins by LC-MS/MS analysis", "type": "ADME, cell-based, Canis lupus familiaris", "details": "dog, MDCK-MDR1"}, "Human orthopneumovirus [11]": {"test_system": "Human orthopneumovirus", "assay": "Antiviral activity against Respiratory syncytial virus A2 infected in human Huh7 cells by Plaque reduction assay", "type": "functional, organism-based", "details": "A2, Huh-7", "summary_of_the_method": "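Huh-7 cells were infected with RSV strain A2 in the presence of compound. Values are the average of at least two testing occasions.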"}}, "note": "pEC50: −log10 of the molar value.", "data": [{"molecule": "CC(C)CCn1c(CN2C(=O)C3(CC3)c3c(Cl)cccc32)nc2cc(CN)ccc21", "values": [{"measurement": "pEC50", "setting": "Human orthopneumovirus [1]", "result": 6.74}, {"measurement": "CC50", "setting": "[2]", "result": 5.2, "unit": "µM"}]}, {"molecule": "CS(=O)(=O)c1ccc2c(c1)nc(CN1C(=O)C3(CC3)c3ccc(F)cc31)n2CCCC(F)(F)F", "values": [{"measurement": "pEC50", "setting": "Human orthopneumovirus [1]", "result": 5.44}, {"measurement": "CC50", "setting": "[3]", "result": "> 25", "unit": "µM"}]}, {"molecule": "CCNC(=N)c1ccc2c(c1)nc(CN1C(=O)C3(CC3)c3ccc(F)cc31)n2CCCC(F)(F)F", "values": [{"measurement": "pEC50", "setting": "Human orthopneumovirus [1]", "result": 6.34}, {"measurement": "CC50", "setting": "[3]", "result": "> 25", "unit": "µM"}]}, {"molecule": "CS(=O)(=O)CCCn1c(CN2C(=O)C3(CC3)c3ccc(F)cc32)nc2cc(CN)ccc21", "values": [{"measurement": "Microsomal intrinsic clearance", "setting": "[4]", "result": 3.63, "unit": "µL/min"}, {"measurement": "intrinsic clearance", "setting": "[5]", "result": 5.34, "unit": "µL/min"}, {"measurement": "intrinsic clearance (CLint)", "setting": "[6]", "result": 3.78, "unit": "µL/min"}, {"measurement": "solubility thermodynamic", "setting": "[7]", "result": 2600, "unit": "µM"}, {"measurement": "Papp A→B at 1 h, 10 µM", "setting": "[8]", "result": 0.24, "unit": "×10⁻⁶ cm/s"}, {"measurement": "Papp B→A at 1 h, 10 µM", "setting": "[9]", "result": 0.79, "unit": "×10⁻⁶ cm/s"}, {"measurement": "efflux ratio at 1 h, 10 µM", "setting": "[10]", "result": 3.26}, {"measurement": "CC50", "setting": "[3]", "result": "> 25", "unit": "µM"}, {"measurement": "pEC50", "setting": "Human orthopneumovirus [11]", "result": 8.24}]}, {"molecule": "CC(C)CCn1c(CN2C(=O)C3(CCCC3)Cc3ccccc32)nc2cc(CN)ccc21", "values": [{"measurement": "pEC50", "setting": "Human orthopneumovirus [1]", "result": 4.85}, {"measurement": "CC50", "setting": "[2]", "result": 11.5, "unit": "µM"}]}, {"molecule": "O=C1N(Cc2nc3ccccc3n2CCCC(F)(F)F)c2cc(F)ccc2C12CC2", "values": [{"measurement": "pEC50", "setting": "Human orthopneumovirus [1]", "result": 7.75}, {"measurement": "CC50", "setting": "[2]", "result": "> 25", "unit": "µM"}]}, {"molecule": "CC(C)CCn1c(CN2C(=O)C3(CC3)Oc3ccccc32)nc2cc(CN)ccc21", "values": [{"measurement": "pEC50", "setting": "Human orthopneumovirus [1]", "result": 5.77}, {"measurement": "CC50", "setting": "[2]", "result": 22.7, "unit": "µM"}]}, {"molecule": "CC(C)CCn1c(CN2C(=O)C3(CCC3)c3ccccc32)nc2cc(CN)ccc21", "values": [{"measurement": "pEC50", "setting": "Human orthopneumovirus [1]", "result": 6.62}, {"measurement": "CC50", "setting": "[2]", "result": 13.8, "unit": "µM"}]}, {"molecule": "CC(C)CCn1c(CN2C(=O)C3(CC3)c3cc(Cl)ccc32)nc2cc(CN)ccc21", "values": [{"measurement": "pEC50", "setting": "Human orthopneumovirus [1]", "result": 7.60}, {"measurement": "CC50", "setting": "[2]", "result": 0.71, "unit": "µM"}]}, {"molecule": "NCc1ccc2c(c1)nc(CN1C(=O)C3(CC3)c3ccc(F)cc31)n2CCCCO", "values": [{"measurement": "CC50", "setting": "[3]", "result": "> 25", "unit": "µM"}, {"measurement": "pEC50", "setting": "Human orthopneumovirus [11]", "result": 8.44}]}, {"molecule": "N#Cc1ccc2c(c1)nc(CN1C(=O)C3(CC3)c3ccc(F)cc31)n2CCCC(F)(F)F", "values": [{"measurement": "pEC50", "setting": "Human orthopneumovirus [1]", "result": 6.35}, {"measurement": "CC50", "setting": "[3]", "result": 23.7, "unit": "µM"}]}, {"molecule": "CC(C)CCn1c(CN2C(=O)C3(CC3)c3ccc(Cl)cc32)nc2cc(CN)ccc21", "values": [{"measurement": "pEC50", "setting": "Human orthopneumovirus [1]", "result": 8.17}, {"measurement": "CC50", "setting": "[2]", "result": 4.5, "unit": "µM"}]}, {"molecule": "CC(C)CCn1c(CN2C(=O)C3(CC3)c3cccc(Cl)c32)nc2cc(CN)ccc21", "values": [{"measurement": "pEC50", "setting": "Human orthopneumovirus [1]", "result": 5.62}, {"measurement": "CC50", "setting": "[2]", "result": 21.7, "unit": "µM"}]}, {"molecule": "CC(C)CCn1c(CN2C(=O)C3(CCCC3)c3ccccc32)nc2cc(CN)ccc21", "values": [{"measurement": "pEC50", "setting": "Human orthopneumovirus [1]", "result": 6.24}, {"measurement": "CC50", "setting": "[2]", "result": 9.94, "unit": "µM"}]}, {"molecule": "CC(C)CCn1c(CN2C(=O)C3(CC3)Cc3ccccc32)nc2cc(CN)ccc21", "values": [{"measurement": "pEC50", "setting": "Human orthopneumovirus [1]", "result": 5.47}, {"measurement": "CC50", "setting": "[2]", "result": 33.4, "unit": "µM"}]}, {"molecule": "O=C1N(Cc2nc3cc(Cl)ccc3n2CCCC(F)(F)F)c2cc(F)ccc2C12CC2", "values": [{"measurement": "pEC50", "setting": "Human orthopneumovirus [1]", "result": 8.27}, {"measurement": "CC50", "setting": "[2]", "result": "> 25", "unit": "µM"}, {"measurement": "Microsomal intrinsic clearance", "setting": "[4]", "result": 71.3, "unit": "µL/min"}, {"measurement": "intrinsic clearance", "setting": "[5]", "result": 328, "unit": "µL/min"}, {"measurement": "intrinsic clearance (CLint)", "setting": "[6]", "result": 177, "unit": "µL/min"}, {"measurement": "Papp B→A at 1 h, 10 µM", "setting": "[9]", "result": 0.14, "unit": "×10⁻⁶ cm/s"}]}, {"molecule": "O=C(O)c1ccc2c(c1)nc(CN1C(=O)C3(CC3)c3ccc(F)cc31)n2CCCC(F)(F)F", "values": [{"measurement": "pEC50", "setting": "Human orthopneumovirus [1]", "result": 4.99}, {"measurement": "CC50", "setting": "[3]", "result": "> 25", "unit": "µM"}]}]}
